Measurements of several laboratories.
Observed: cell growth or viability

Compound	cell line	technique	time	IC50
Cc1cnc(Nc2ccc(OCCN3CCCC3)cc2)nc1Nc1cccc(S(=O)(=O)NC(C)(C)C)c1	SET-2	CCK-8		1.01 µM
CCCCn1cnc2ccc(-c3ccc(NC(=O)Nc4ccc(C(F)(F)F)cc4)nc3)cc2c1=O	NCI-H1975	CCK-8	72 h	6.85 µM
O=C(Nc1ccc(Cl)cc1)Nc1nc2cc(-c3ccc4ncn(CCN5CCOCC5)c(=O)c4c3)ccc2s1	NCI-H1975	MTT	72 h	> 20 µM
CCCCC(=O)Nc1ccc(-c2ccc3ncn(CCC)c(=O)c3c2)cc1F	NCI-H1975	CCK-8	72 h	1.68 µM
O=C(Nc1ccc(Cl)cc1)Nc1nc2cc(-c3ccc4ncn(Cc5ccccc5)c(=O)c4c3)ccc2s1	NCI-H1975	MTT	72 h	> 20 µM
CCOc1ccc(Nc2c3c(nc4ccccc24)CCC3)cc1	HEK293	resazurin	72 h	18.1 µM
O=C(NCc1ccccc1)Nc1nc2cc(-c3ccc4ncn(Cc5ccccc5)c(=O)c4c3)ccc2s1	NCI-H1975	MTT	72 h	> 20 µM
Nc1ccn([C@@H]2O[C@H](CO)[C@@H](O)C2(F)F)c(=O)n1	HEK293	MTT	48 h	17.4 mg/L
CN(C)C(=O)c1cc2cnc(Nc3ccc(-c4ccc5c(=O)cc(N6CCOCC6)oc5c4)cc3)nc2n1C1CCCC1	HEK293	ATP luminescence	72 h	0.55 µM
CCCn1cnc2ccc(-c3ccc(N4CCC(C)CC4=O)nc3)cc2c1=O (centres unmarked)	NCI-H1975	CCK-8	72 h	> 10 µM
c1ccc(Oc2ccc(Nc3c4c(nc5ccccc35)CCC4)cc2)cc1	HEK293	resazurin	72 h	11.2 µM
Cc1ncsc1-c1ccc([C@H](C)NC(=O)[C@@H]2C[C@@H](O)CN2C(=O)[C@@H](NC(=O)CN2CCN(c3cc(-c4ccccc4O)nnc3N)CC2)C(C)(C)C)cc1	HCC515	ATP luminescence	7 days	0.182 µM
CCCCCC(=O)Nc1ccc(-c2ccc3ncn(CCC)c(=O)c3c2)cn1	NCI-H1975	CCK-8	72 h	0.074 µM
O=C(Nc1ccc(F)cc1)Nc1nc2cc(-c3ccc4ncn(CCN5CCOCC5)c(=O)c4c3)ccc2s1	NCI-H1975	MTT	72 h	4.31 µM
CCCCC(=O)Nc1ccc(-c2ccc3ncn(CCC)c(=O)c3c2)c(C)n1	NCI-H1975	CCK-8	72 h	5.44 µM
Nc1nnc(-c2ccccc2O)cc1N1CC2CCC(C1)N2c1ccnc(F)c1	HCC515	ATP luminescence	7 days	> 1 µM
O=C(Nc1cccc(F)c1)Nc1nc2cc(-c3ccc4ncn(Cc5ccccc5)c(=O)c4c3)ccc2s1	NCI-H1975	MTT	72 h	> 20 µM
CN1CCC(NC2CCc3[nH]c4c(C(N)=O)ccc(-c5ccccc5Cl)c4c3C2)CC1 (centres unmarked)	Pfeiffer		96 h	0.0257 µM
CCCCn1cnc2ccc(-c3ccc(NC(=O)Nc4ccc(Cl)cc4)nc3)cc2c1=O	NCI-H1975	CCK-8	72 h	2.55 µM
O=C(Nc1ccc(F)cc1)Nc1nc2cc(-c3ccc4ncn(CC(=O)N5CCOCC5)c(=O)c4c3)ccc2s1	NCI-H1975	MTT	72 h	> 20 µM
